Source: ChEMBL document CHEMBL4368914, “Tricyclic Indazoles-A Novel Class of Selective Estrogen Receptor Degrader Antagonists” (J Med Chem, 2019)

How the values were obtained:
[1] = Lipophilicity, log D of the compound at pH 7.4 by shake flask method; type: physicochemical; settings: buffer
Summary of the method: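 Shake-flask measurement of logD at pH 7.4.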

[2] = Fraction unbound in 10% human plasma by equilibrium dialysis; type: ADME, cell-free; settings: 10% plasma
Summary of the method: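 Equilibrium dialysis from DMSO stock in 10% plasma, either Alderley Park Han Wistar rat plasma or human plasma.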

[3] = Apparent permeability in human Caco2 cells at 10 uM; type: ADME, cell-based; settings: Caco-2
Summary of the method: (§1)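 Compound at 10 μM incubated on cultured Caco-2 or MDCK cells. Permeability was measured apical-to-basolateral and basolateral-to-apical, and efflux ratio was taken as (B to A)/(A to B).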

[4] = Efflux ratio of apparent permeability in human Caco2 cells at 10 uM; type: ADME, cell-based; settings: Caco-2; summary of the method: as §1
[5] = Efflux ratio of apparent permeability in MDCK cells at 10 uM; type: ADME, cell-based, Canis lupus familiaris; settings: dog; summary of the method: as §1
[6] = Fraction unbound in mouse plasma by equilibrium dialysis; type: ADME, cell-free
[7] = Fraction unbound in dog plasma by equilibrium dialysis; type: ADME, cell-free, Canis lupus familiaris
[8] = Volume of distribution at steady state in rat at 0.5 mg/kg, iv or 1 mg/kg, po; type: ADME, organism-based; settings: in vivo, read-out: Vdss
Summary of the method: (§2)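 Single IV dose of 0.5 mg/kg and oral dose of 1 mg/kg in rat and dog. Both routes were formulated in 5% DMSO:95% hydroxypropyl β-cyclodextrin (30% w/v), at 1 mL/kg IV and 4 mL/kg PO.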

[9] = Half life in rat at 0.5 mg/kg, iv or 1 mg/kg, po; type: ADME, organism-based; settings: in vivo; summary of the method: as §2
[10] = Oral bioavailability in dog at 1 mg/kg; type: ADME, organism-based, Canis lupus familiaris; settings: in vivo; summary of the method: as §2
[11] = AUC in rat at 1 mg/kg, po; type: ADME, organism-based; settings: in vivo, read-out: AUC; summary of the method: as §2
[12] = AUC in dog at 1 mg/kg, po; type: ADME, organism-based, Canis lupus familiaris; settings: in vivo; summary of the method: as §2
[13] = biological target: T1, Estrogen receptor (Homo sapiens, UniProt P03372); assay: Agonist activity at ERalpha in human MCF7 cells assessed as effect on PR protein expression after 5 hrs by formaldehyde-staining based assay; type: cell-based
T1 sequence (P03372 whole entry): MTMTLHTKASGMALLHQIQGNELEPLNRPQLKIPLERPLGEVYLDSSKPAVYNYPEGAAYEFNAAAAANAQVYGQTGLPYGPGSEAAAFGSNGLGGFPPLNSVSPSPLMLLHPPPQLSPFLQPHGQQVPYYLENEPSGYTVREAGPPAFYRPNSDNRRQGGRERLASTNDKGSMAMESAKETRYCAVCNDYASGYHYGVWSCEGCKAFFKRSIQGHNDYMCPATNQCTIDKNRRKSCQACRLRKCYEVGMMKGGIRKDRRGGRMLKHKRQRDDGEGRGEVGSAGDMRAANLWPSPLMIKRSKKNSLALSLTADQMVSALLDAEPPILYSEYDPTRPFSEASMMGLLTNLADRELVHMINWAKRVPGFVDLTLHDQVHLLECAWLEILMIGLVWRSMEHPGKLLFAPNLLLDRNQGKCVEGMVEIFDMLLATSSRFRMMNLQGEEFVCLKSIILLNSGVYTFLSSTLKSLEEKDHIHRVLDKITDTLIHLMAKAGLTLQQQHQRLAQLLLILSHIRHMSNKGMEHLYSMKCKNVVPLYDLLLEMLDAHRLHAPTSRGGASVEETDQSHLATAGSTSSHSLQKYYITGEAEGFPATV

[14] = biological target: T2, Estrogen receptor (Homo sapiens) (UniProt P03372); assay: Induction of ERalpha degradation in human MCF7 cells after 24 hrs by Western blot analysis; type: cell-based
T2 sequence (whole entry): T1 sequence (P03372 whole entry)
Summary of the method: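 MCF-7 cells in phenol red-free RPMI1640 with 5% charcoal-stripped FCS and 2 mmol/L glutamine (37 °C, 5% CO₂) exposed to a range of concentrations for 24 h. Total protein extracted and immunoblotted with anti-ER (SP1) and GAPDH antibodies diluted in 5% milk-PBS-Tween. Detection by enhanced chemiluminescent HRP substrate and imager.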

[15] = biological target: T2, Estrogen receptor (Homo sapiens); assay: Antagonist activity at ERalpha in human MCF7 cells assessed as inhibition of estradiol-driven cell growth measured after overnight incubation by SYTOX green-based assay
Summary of the method: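 MCF-7 cells grown at 37 °C, 5% CO₂, humidified, in phenol red-free RPMI1640 with 5% charcoal-stripped FCS and 2 mmol/L glutamine. Compounds held as 10 mmol/L DMSO stocks under nitrogen. Proliferation read in the presence of 0.1 nM estradiol.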

[16] = biological target: T1, Estrogen receptor; assay: Antagonist activity at ERalpha in human MCF7 cells assessed as inhibition of estradiol-driven PR response by microplate cytometry; type: cell-based
[17] = test system: Mus musculus; assay: In vivo antagonist activity at ERalpha in tumor of human MCF7 cells xenografted in po dosed SCID CB17 mouse assessed as reduction in PR levels administered once daily for 3 days measured after 24 hrs post last dose by Western blot analysis; type: functional, organism-based
Summary of the method: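 Male SCID mice carried a 0.5 mg/21 day s.c. estrogen pellet, with 5x10^6 MCF-7 cells implanted s.c. in the hind flank 24 h later. Groups of 5 were randomised at 0.5–0.8 cm³ and gavaged once daily for 3 d in PEG400/Captisol/water vehicle at 10 ml/kg. Tumours were taken 24 h post-dose, and PR was read by Western blot normalized to vinculin.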

[18] = Glutathione reactivity in human liver microsomes assessed as GSH trapping ratio of compound to clozapine; type: ADME, Microsome
Summary of the method: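 Glutathione trapping in human liver microsomes, expressed as a ratio to clozapine.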

[19] = biological target: Cytochrome P450 3A4 (Homo sapiens, UniProt P08684); assay: Inhibition of CYP3A4 in human liver microsomes; type: ADME
Cytochrome P450 3A4, sequence (P08684 whole entry, canonical isoform): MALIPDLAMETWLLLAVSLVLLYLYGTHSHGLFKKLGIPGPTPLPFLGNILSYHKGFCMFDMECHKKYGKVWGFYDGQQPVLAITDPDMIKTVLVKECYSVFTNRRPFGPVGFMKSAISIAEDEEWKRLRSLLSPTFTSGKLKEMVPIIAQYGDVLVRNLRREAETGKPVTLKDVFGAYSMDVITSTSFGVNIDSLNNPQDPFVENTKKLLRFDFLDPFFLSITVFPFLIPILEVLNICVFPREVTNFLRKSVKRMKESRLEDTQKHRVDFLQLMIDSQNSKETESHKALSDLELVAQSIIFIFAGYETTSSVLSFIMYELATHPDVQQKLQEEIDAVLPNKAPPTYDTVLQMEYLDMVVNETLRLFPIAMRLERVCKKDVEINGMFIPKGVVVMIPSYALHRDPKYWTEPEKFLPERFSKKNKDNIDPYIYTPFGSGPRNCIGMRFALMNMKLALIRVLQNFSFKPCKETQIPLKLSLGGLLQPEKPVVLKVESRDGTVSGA
Summary of the method: (§3)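 High-throughput human liver microsome assay across a panel of five CYP isoforms, giving IC50.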

[20] = biological target: Voltage-gated inwardly rectifying potassium channel KCNH2 (Homo sapiens, UniProt Q12809); assay: Inhibition of human ERG by plate based planar patch clamp assay
Voltage-gated inwardly rectifying potassium channel KCNH2, sequence (Q12809 whole entry): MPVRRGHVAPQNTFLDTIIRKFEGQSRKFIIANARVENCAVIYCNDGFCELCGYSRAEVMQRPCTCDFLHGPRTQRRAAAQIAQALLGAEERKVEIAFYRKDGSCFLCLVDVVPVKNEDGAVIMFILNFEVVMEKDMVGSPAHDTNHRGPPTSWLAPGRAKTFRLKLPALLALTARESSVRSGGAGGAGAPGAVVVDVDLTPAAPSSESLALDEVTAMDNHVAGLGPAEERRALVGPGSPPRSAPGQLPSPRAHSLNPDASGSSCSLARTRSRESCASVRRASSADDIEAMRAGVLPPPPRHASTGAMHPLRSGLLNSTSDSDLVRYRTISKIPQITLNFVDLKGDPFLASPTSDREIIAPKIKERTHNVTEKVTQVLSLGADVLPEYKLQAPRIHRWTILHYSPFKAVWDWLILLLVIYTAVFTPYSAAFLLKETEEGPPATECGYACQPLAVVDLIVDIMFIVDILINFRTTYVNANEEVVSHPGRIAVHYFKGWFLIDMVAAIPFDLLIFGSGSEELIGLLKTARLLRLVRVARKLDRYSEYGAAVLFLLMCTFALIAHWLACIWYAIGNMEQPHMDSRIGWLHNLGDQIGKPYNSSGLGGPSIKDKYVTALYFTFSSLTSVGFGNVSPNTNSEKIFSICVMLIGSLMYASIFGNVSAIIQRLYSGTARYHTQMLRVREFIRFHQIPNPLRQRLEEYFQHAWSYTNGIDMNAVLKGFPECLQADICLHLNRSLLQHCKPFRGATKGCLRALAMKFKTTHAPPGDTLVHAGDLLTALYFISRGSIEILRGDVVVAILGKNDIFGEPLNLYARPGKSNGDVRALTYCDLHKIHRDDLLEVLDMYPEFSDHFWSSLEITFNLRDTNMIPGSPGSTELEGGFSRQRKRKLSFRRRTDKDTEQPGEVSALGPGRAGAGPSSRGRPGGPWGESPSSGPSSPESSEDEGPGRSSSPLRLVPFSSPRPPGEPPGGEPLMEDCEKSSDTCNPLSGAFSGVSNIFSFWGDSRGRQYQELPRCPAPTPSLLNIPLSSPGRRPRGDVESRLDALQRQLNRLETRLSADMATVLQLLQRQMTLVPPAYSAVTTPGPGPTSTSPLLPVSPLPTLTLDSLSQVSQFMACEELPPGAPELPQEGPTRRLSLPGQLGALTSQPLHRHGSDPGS

[21] = biological target: Cytochrome P450 2C19 (Homo sapiens, UniProt P33261); assay: Inhibition of CYP2C19 in human liver microsomes; type: ADME; summary of the method: as §3
Cytochrome P450 2C19, sequence (P33261 whole entry): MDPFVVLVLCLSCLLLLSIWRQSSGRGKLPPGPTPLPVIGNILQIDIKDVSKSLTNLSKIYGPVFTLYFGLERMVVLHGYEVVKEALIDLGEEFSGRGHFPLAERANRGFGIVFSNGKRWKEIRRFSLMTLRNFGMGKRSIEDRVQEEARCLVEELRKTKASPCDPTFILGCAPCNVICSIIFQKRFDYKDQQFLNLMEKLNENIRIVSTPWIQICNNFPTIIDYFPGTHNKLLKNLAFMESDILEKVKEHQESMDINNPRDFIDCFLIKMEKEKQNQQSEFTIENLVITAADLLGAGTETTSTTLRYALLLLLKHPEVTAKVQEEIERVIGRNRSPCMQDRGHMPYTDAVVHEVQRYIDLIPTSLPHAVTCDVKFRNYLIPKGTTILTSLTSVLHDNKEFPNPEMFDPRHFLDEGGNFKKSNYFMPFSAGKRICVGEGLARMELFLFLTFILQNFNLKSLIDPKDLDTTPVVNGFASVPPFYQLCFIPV

[22] = Stability in pH 7.4 deuterated buffer by 1H NMR spectroscopy; type: physicochemical
Summary of the method: (§4)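 Compound diluted from a 25 mM DMSO-d6 stock to a final 1 mM in each deuterated buffer. Followed by ¹H NMR (500 MHz, water suppression, 64 scans) and LC-MS at 0, 24, 72 and 192 h (8 days).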

[23] = Stability in pH 1 deuterated buffer assessed as compound remaining after 8 days by 1H NMR spectroscopy; type: physicochemical; settings: pH 4 deuterated buffer, in the assay text read “pH 4” for “pH 1”, read-out: Stability; summary of the method: as §4
[24] = Toxicity in SCID CB17 mouse xenografted with human MCF7 cells at 20 mg/kg, po administered once daily and measured on day 20 of dosing; settings: in vivo, 20 d

C[C@@H]1Cc2c(ccc3[nH]ncc23)[C@@H](c2c(F)cc(/C=C/C(=O)O)cc2F)N1CC(C)(C)F gave a logD [1] of 2.6, a fraction unbound [2] of 0.0058 and a Papp at 10 µM [3] of 6.9 ×10⁻⁶ cm/s. For the same molecule, the efflux ratio at 10 µM [4] was 1.4, the efflux ratio at 10 µM [5] was 0.6 and the fraction unbound [6] was 0.0095. The fraction unbound [7] was 0.0032, the Vd [8] was 1.6 L/kg and the half-life [9] was 1.2 h. It also gave a bioavailability [10] of 45%, an AUC [11] of 0.83 µM·h and an AUC [12] of 3.2 µM·h. For the same molecule, the IC50 [13] was > 3.16 µM, the Activity [14] was “Dose-dependent effect” and the Activity [15] was “Dose-dependent effect”. For the same molecule, the IC50 [16] was 0.001 µM, the Activity [17] was “Dose-dependent effect” and the Ratio [18] was < 0.04. The IC50 [19] was 13 µM, the IC50 [20] was > 100 µM and the IC50 [21] was > 30 µM. The Stability [22] was “Stable”, the remaining at 192 h [23] was 58% and the Activity [24] was “Non-Toxic”.
